Reference: ChEMBL document CHEMBL3352109, “Synthesis and antifungal activity of substituted salicylaldehyde hydrazones, hydrazides and sulfohydrazides” (Bioorg Med Chem, 2014)
Values after ≈ are worked out from the molar mass of the structure shown. Active and inactive are the calls of the source. No cut-off for these calls is given here.

Assays:
Candida albicans [1] = assay: Antifungal activity against Candida albicans ATCC 10231 at 125 ug/ml by NCCLS method; type: functional, organism-based
Nakaseomyces glabratus [2] = assay: Antifungal activity against Candida glabrata ATCC 48435 at 125 ug/ml by NCCLS method; type: functional, organism-based
Candida albicans [3] = assay: Antifungal activity against Candida albicans ATCC 10231 by NCCLS method; type: functional
Outline: (§1)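 Broth dilution per NCCLS yeast reference method, in HEPES-buffered RPMI with 1% DMSO. MIC80 is the lowest concentration giving more than 80% growth inhibition versus positive (no-drug) controls. Read by visual scoring, not absorbance. Highest level tested 125 µg/mL.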

Nakaseomyces glabratus [4] = assay: Antifungal activity against Candida glabrata ATCC 48435 by NCCLS method; type: functional; outline: as §1

Structure (SMILES)	Activity (Candida albicans [1])	Activity (Nakaseomyces glabratus [2])	MIC80 (Candida albicans [3])	MIC80 (Nakaseomyces glabratus [4])
COc1ccc(O)c(/C=N/NS(=O)(=O)c2ccc(C)cc2)c1	inactive	inactive		
O=C(N/N=C/c1cc(Br)ccc1O)c1ccc(O)cc1			125 µg/mL (≈ 373 µM)	62 µg/mL (≈ 185 µM)
O=C(N/N=C/c1ccccc1O)c1ccccc1 [SALICYLALDEHYDE BENZOYL HYDRAZONE]			2 µg/mL (≈ 8.32 µM)	1 µg/mL (≈ 4.16 µM)
O=[N+]([O-])c1ccc(O)c(/C=N/NS(=O)(=O)c2ccc(Br)cc2)c1	inactive	inactive		
O=[N+]([O-])c1ccc(N/N=C/c2cccc(Br)c2O)cc1			inactive	inactive
O=C(N/N=C/c1cc(Cl)ccc1O)c1ccc([N+](=O)[O-])cc1			16 µg/mL (≈ 50 µM)	62 µg/mL (≈ 194 µM)
N/N=C/c1ccc(O)cc1O			62 µg/mL (≈ 407 µM)	31 µg/mL (≈ 204 µM)
O=[N+]([O-])c1ccc(N/N=C/c2cc(Cl)ccc2O)cc1			inactive	62 µg/mL (≈ 213 µM)
O=S(=O)(N/N=C/c1cc(Cl)ccc1O)c1ccc2ccccc2c1	inactive	inactive		
Oc1ccccc1/C=N/N=C/c1ccccc1O			inactive	inactive
O=S(=O)(N/N=C/c1cc(Br)ccc1O)c1ccc(Br)cc1	inactive	inactive		
O=[N+]([O-])c1ccc(O)c(/C=N/NS(=O)(=O)c2ccc3ccccc3c2)c1	inactive	inactive		
COc1ccc(O)c(/C=N/NC(=O)c2ccc([N+](=O)[O-])cc2)c1			125 µg/mL (≈ 396 µM)	2 µg/mL (≈ 6.34 µM)
O=[N+]([O-])c1ccc(N/N=C/c2cc(Br)ccc2O)cc1			inactive	inactive
O=[N+]([O-])c1ccc(N/N=C/c2ccccc2O)c([N+](=O)[O-])c1			inactive	inactive
N/N=C/c1cc(Br)ccc1O			31 µg/mL (≈ 144 µM)	62 µg/mL (≈ 288 µM)
O=S(=O)(N/N=C/c1ccccc1O)c1ccc(Br)cc1	inactive	inactive		
O=C(N/N=C/c1ccc(/C=N/NC(=O)c2ccccc2)cc1)c1ccccc1			inactive	inactive
COc1ccc(O)c(/C=N/NS(=O)(=O)c2ccc3ccccc3c2)c1	inactive	inactive		
COc1ccc(O)c(/C=N/Nc2ccccc2)c1			31 µg/mL (≈ 128 µM)	31 µg/mL (≈ 128 µM)
COc1ccc(O)c(/C=N/NC(=O)c2ccc(O)cc2)c1			inactive	4 µg/mL (≈ 14 µM)
CC(C)(C)c1ccc(C(=O)N/N=C/c2ccccc2O)cc1			4 µg/mL (≈ 13.5 µM)	125 µg/mL (≈ 422 µM)

Structure (SMILES)	Activity (Candida albicans [1])	Activity (Nakaseomyces glabratus [2])	MIC80 (Candida albicans [3])	MIC80 (Nakaseomyces glabratus [4])
CC(C)(C)c1cccc(/C=N/Nc2ccccc2)c1O			inactive	inactive
O=C(N/N=C/c1ccc(O)cc1O)c1ccc([N+](=O)[O-])cc1			inactive	0.5 µg/mL (≈ 1.66 µM)
O=C(N/N=C/c1ccccc1O)c1ccc(O)cc1			inactive	4 µg/mL (≈ 15.6 µM)
CC(C)(C)c1cccc(/C=N/NC(=O)c2ccccc2)c1O			inactive	inactive
N/N=C/c1cc(Br)cc(Br)c1O			16 µg/mL (≈ 54.4 µM)	8 µg/mL (≈ 27.2 µM)
O=[N+]([O-])c1ccc(N/N=C/c2ccc(O)cc2O)c([N+](=O)[O-])c1			inactive	inactive
COc1ccc(O)c(/C=N/NS(=O)(=O)c2ccccc2)c1	inactive	inactive		
O=C(N/N=C/c1cc(Cl)cc(Cl)c1O)c1ccccc1			8 µg/mL (≈ 25.9 µM)	16 µg/mL (≈ 51.8 µM)
O=C(N/N=C/c1cc([N+](=O)[O-])cc([N+](=O)[O-])c1O)c1ccccc1			inactive	inactive
O=C(N/N=C/c1cccc(Br)c1O)c1ccccc1			4 µg/mL (≈ 12.5 µM)	2 µg/mL (≈ 6.27 µM)
Cc1ccc(C)c(N/N=C/c2ccccc2O)c1			inactive	inactive
O=C(N/N=C/c1cc(Br)cc(Br)c1O)c1ccc([N+](=O)[O-])cc1			1 µg/mL (≈ 2.26 µM)	125 µg/mL (≈ 282 µM)
Oc1ccc(Br)cc1/C=N/Nc1ccccc1			31 µg/mL (≈ 106 µM)	31 µg/mL (≈ 106 µM)
Cc1ccc(O)c(/C=N/Nc2ccc([N+](=O)[O-])cc2)c1			inactive	inactive
O=[N+]([O-])c1ccc(N/N=C/c2ccccc2O)cc1			125 µg/mL (≈ 486 µM)	4 µg/mL (≈ 15.5 µM)
Cc1ccc(O)c(/C=N/NC(=O)c2ccc(O)cc2)c1			inactive	1 µg/mL (≈ 3.7 µM)
O=[N+]([O-])c1ccc(N/N=C/c2cc([N+](=O)[O-])ccc2O)cc1			125 µg/mL (≈ 414 µM)	62 µg/mL (≈ 205 µM)
O=C(N/N=C/c1ccc(O)cc1O)c1ccccc1			31 µg/mL (≈ 121 µM)	1 µg/mL (≈ 3.9 µM)
Oc1ccc(/C=N/Nc2ccccc2)c(O)c1			31 µg/mL (≈ 136 µM)	2 µg/mL (≈ 8.76 µM)
O=C(N/N=C/c1cc([N+](=O)[O-])ccc1O)c1ccccc1			16 µg/mL (≈ 56.1 µM)	16 µg/mL (≈ 56.1 µM)
C(=N\Nc1ccccc1)/c1ccc(/C=N/Nc2ccccc2)cc1			inactive	125 µg/mL (≈ 398 µM)
